Reference: ChEMBL document CHEMBL3616420, “Nitrogenated honokiol derivatives allosterically modulate GABAA receptors and act as strong partial agonists” (Bioorg Med Chem, 2015)
Activity calls are given as the source filed them. No cut-off for these calls is given here.

Columns and labels:
Type in all cases: cell-based
[1] = biological target: T1, GABA-A receptor; alpha-1/beta-2/gamma-2 (Homo sapiens) (UniProt P14867+P47870+P18507); assay: Partial agonist activity at GABAAalpha1beta2gamma2s receptor (unknown origin) expressed in Xenopus laevis oocytes assessed as induction of chloride current by two-microelectrode voltage-clamp method relative to GABA
Summary of the method: (§1)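 Stage V–VI Xenopus laevis oocytes, defolliculated with 2 mg/mL collagenase, were injected with subunit cRNAs (approx. 300–3000 pg/nL/subunit) and stored at +18 °C in modified ND96 (pH 7.4). Chloride currents were recorded by two-microelectrode voltage clamp at +21 °C, holding potential −70 mV. Washout was 1.5 min at low compound concentrations and 30 min at high ones. Curves were fitted to a Hill equation. Values are mean ± SE from at least 3 oocytes and 2 batches.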

[2] = biological target: T1, GABA-A receptor; alpha-1/beta-2/gamma-2 (Homo sapiens); assay: Allosteric modulation of GABAAalpha1beta2gamma2s receptor (unknown origin) expressed in Xenopus laevis oocytes assessed as potentiation of GABA-induced chloride current by two-microelectrode voltage-clamp method relative to GABA; summary of the method: as §1
[3] = biological target: T2, GABA-A receptor; alpha-1/beta-2/gamma-2 (Homo sapiens, UniProt P14867+P18507+P47870); assay: Allosteric modulation of GABAAalpha1beta2gamma2s receptor (unknown origin) expressed in Xenopus laevis oocytes assessed as potentiation of GABA-induced chloride current by two-microelectrode voltage-clamp method; summary of the method: as §1
T2 sequence (P14867 whole entry): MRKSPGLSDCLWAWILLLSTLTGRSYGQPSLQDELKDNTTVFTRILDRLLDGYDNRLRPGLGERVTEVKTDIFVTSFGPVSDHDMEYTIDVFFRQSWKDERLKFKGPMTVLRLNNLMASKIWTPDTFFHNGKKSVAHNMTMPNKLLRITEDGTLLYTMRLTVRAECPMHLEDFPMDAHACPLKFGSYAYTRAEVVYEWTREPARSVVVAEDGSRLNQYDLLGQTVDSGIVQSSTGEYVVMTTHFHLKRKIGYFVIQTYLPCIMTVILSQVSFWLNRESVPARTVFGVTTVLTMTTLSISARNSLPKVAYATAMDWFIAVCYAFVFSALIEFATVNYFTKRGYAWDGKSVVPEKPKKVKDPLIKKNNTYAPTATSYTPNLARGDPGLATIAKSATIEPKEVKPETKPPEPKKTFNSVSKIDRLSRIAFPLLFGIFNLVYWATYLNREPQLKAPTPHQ
T2 sequence (P47870 whole entry): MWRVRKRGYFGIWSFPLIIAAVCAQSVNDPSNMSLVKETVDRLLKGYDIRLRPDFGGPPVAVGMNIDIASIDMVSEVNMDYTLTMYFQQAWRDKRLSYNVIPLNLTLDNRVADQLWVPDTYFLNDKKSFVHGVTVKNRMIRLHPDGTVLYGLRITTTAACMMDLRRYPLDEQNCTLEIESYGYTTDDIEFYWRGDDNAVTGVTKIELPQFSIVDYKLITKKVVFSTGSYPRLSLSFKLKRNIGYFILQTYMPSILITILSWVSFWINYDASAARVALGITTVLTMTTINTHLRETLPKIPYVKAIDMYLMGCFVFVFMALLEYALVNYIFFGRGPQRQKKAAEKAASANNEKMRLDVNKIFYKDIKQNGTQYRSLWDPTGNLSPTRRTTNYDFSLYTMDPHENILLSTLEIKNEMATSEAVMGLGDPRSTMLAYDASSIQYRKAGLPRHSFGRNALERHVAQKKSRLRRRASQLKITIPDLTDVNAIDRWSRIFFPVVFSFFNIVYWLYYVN
T2 sequence (P18507 whole entry): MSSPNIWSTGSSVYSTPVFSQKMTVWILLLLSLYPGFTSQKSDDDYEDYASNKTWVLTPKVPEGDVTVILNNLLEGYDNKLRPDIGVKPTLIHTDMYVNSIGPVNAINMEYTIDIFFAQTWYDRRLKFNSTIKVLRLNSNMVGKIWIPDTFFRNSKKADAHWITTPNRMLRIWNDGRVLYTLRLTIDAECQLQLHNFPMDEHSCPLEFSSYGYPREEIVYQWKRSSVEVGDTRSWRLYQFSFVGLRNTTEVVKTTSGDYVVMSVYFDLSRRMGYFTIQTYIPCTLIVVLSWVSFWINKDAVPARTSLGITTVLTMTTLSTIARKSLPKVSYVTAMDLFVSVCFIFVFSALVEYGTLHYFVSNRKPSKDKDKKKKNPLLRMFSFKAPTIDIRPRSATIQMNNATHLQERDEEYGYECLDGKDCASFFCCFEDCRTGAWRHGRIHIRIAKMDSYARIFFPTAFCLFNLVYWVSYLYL

[4] = biological target: T1, GABA-A receptor; alpha-1/beta-2/gamma-2 (Homo sapiens); assay: Allosteric modulation of GABAAalpha1beta2gamma2s receptor (unknown origin) expressed in Xenopus laevis oocytes assessed as potentiation of GABA-induced chloride current at 100 uM by two-microelectrode voltage-clamp method
Summary of the method: (§2)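 Stage V–VI Xenopus oocytes were injected with 10–50 nL of DEPC-treated water carrying each GABAA subunit cRNA at about 300–3000 pg/nL/subunit. Oocytes were kept at +18 °C in modified ND96 (pH 7.4). Chloride currents were recorded by two-microelectrode voltage clamp at +21 °C, holding at −70 mV. Washout was lengthened at high drug concentrations. Values are mean SE from ≥3 oocytes and ≥2 batches.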

[5] = biological target: T1, GABA-A receptor; alpha-1/beta-2/gamma-2 (Homo sapiens); assay: Partial agonist activity at GABAAalpha1beta2gamma2s receptor (unknown origin) expressed in Xenopus laevis oocytes assessed as potentiation of GABA-induced chloride current at 100 uM by two-microelectrode voltage-clamp method; summary of the method: as §2
[6] = biological target: T2, GABA-A receptor; alpha-1/beta-2/gamma-2; assay: Partial agonist activity at GABAAalpha1beta2gamma2s receptor (unknown origin) expressed in Xenopus laevis oocytes assessed as induction of chloride current by two-microelectrode voltage-clamp method

Q: What does the source list for `CCCc1ccc(OC)c(-c2cc(CCC)c(O)c(NC(C)=O)c2)c1`?
A: Activity [1]: inactive; Emax [2]: 42.5%; EC50 [3]: 24.6 µM

Q: For `C=CCc1ccc(OCC)c(-c2cc(N)c(O)c(CC=C)c2)c1`, which Activity [1] is on record?
A: The Activity was “inactive”.

Q: And the Emax [2]?
A: The Emax was 91%.

Q: What about the EC50 [3] of the same compound?
A: The EC50 was 21.5 µM.

Q: Which results are given for `CCCc1ccc(OC)c(-c2cc(N)c(O)c(CCC)c2)c1`?
A: Activity [4]: Active; Emax [1]: 52%; Emax [2]: 108%; Activity [5]: Active; EC50 [6]: 62.2 µM; EC50 [3]: 15.8 µM

Q: How did the Activity [4] turn out when `CCCc1cc(N)c(O)c(-c2ccc(OCC)c(CCC)c2)c1` was run?
A: The Activity was “Active”.

Q: What about the Emax [1] of the same compound?
A: The Emax was 29%.

Q: And the Emax [2]?
A: Its Emax is 93.7%.

Q: What about the Activity [5] of the same compound?
A: Its Activity is “Active”.

Q: And the EC50 [6]?
A: Its EC50 is 33.2 µM.

Q: And the EC50 [3]?
A: Its EC50 is 14.4 µM.

Q: Which Activity [1] does the source give for `CCCc1ccc(OCC)c(-c2cc(N)c(O)c(CCC)c2)c1` here?
A: The Activity was “inactive”.

Q: And the Emax [2]?
A: The Emax was 118%.

Q: What about the EC50 [3] of the same compound?
A: The EC50 was 20.4 µM.

Q: With `C=CCc1ccc(OC)c(-c2cc(N)c(O)c(CC=C)c2)c1` as the compound, how does the Activity [4] read?
A: The Activity was “Active”.

Q: What about the Emax [1] of the same compound?
A: Its Emax is 59%.

Q: And the Emax [2]?
A: Its Emax is 72%.

Q: And the Activity [5]?
A: The Activity was “Active”.

Q: And the EC50 [6]?
A: Its EC50 is 144 µM.

Q: What about the EC50 [3] of the same compound?
A: The EC50 was 47.6 µM.

Q: With `C=CCc1ccc(O)c(-c2ccc(O)c(CC=C)c2)c1` [HONOKIOL] as the compound, how does the Emax [1] read?
A: Its Emax is 78%.

Q: And the EC50 [6]?
A: The EC50 was 76.2 µM.

Q: How did the Activity [4] turn out when `CCCc1cc(NC(C)=O)c(O)c(-c2ccc(OCC)c(CCC)c2)c1` was run?
A: The Activity was “Active”.

Q: And the Emax [1]?
A: Its Emax is 32%.

Q: What about the Emax [2] of the same compound?
A: Its Emax is 123%.

Q: And the Activity [5]?
A: Its Activity is “Active”.

Q: What about the EC50 [6] of the same compound?
A: Its EC50 is 6.9 µM.

Q: What about the EC50 [3] of the same compound?
A: Its EC50 is 1.8 µM.

Q: For `C=CCc1cc(NC(C)=O)c(O)c(-c2ccc(OC)c(CC=C)c2)c1`, which Emax [1] is on record?
A: Its Emax is 63%.

Q: What about the Emax [2] of the same compound?
A: Its Emax is 142%.

Q: And the EC50 [6]?
A: Its EC50 is 68.1 µM.

Q: And the EC50 [3]?
A: Its EC50 is 5.3 µM.
